Columns and labels:
Macrophage = assay: (§1) Cytotoxicity against human THP-1 derived macrophages by colorimetric MTT assay; assay type: toxicity, cell-based; conditions: macrophage
Procedure, shortened: (§2)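 CC50 from at least three independent MTT colorimetric cytotoxicity runs on THP-1-derived macrophages. Selectivity index is CC50 (or lower CC50 interval estimate) divided by antiparasitic EC50.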

[1] = system: Trypanosoma brucei brucei; assay: Antitrypanosomal activity against bloodstream form of Trypanosoma brucei brucei Lister 427 assessed as parasite growth inhibition at 10 uM incubated for 72 hrs by resazurin dye based analysis relative to control; assay type: functional
Pteridine reductase 1 = biological target: T1, Pteridine reductase 1 (Leishmania major, UniProt Q01782); assay: Inhibition of recombinant Leishmania major PTR1 expressed in Escherichia coli BL21 (DE3) cells using H2B as substrate in presence of cytochrome c and NADPH by envision multilabel reader
T1 sequence (Q01782 whole entry): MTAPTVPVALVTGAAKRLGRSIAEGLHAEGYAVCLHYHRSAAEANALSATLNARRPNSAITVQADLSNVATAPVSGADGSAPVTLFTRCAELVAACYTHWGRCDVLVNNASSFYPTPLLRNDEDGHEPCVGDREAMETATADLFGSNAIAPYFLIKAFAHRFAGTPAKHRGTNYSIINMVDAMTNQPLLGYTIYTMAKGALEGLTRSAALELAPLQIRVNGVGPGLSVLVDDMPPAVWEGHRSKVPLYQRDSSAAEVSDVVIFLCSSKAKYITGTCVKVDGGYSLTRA

786-0 = assay: Mitochondrial toxicity in human 786-0 cells at 10 uM incubated with compound for 6 hrs followed by incubation with MitoTracker Red chloromethyl-X-rosamine dye for 45 mins by imaging analysis relative to control; assay type: cell-based; conditions: 786-0, 6 h
Procedure, shortened: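 Tested at 10 μM. 786-O cells kept in RPMI-1640 with 2 mM glutamine, 10% FCS, streptomycin 100 μg/mL and penicillin G 100 U/mL. Mitochondrial toxicity read as MitoTracker Red (chloromethyl-X-rosamine) uptake by high-content imaging.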

[2] = biological target: T2, Pteridine reductase, putative (Trypanosoma brucei, UniProt Q581W1); assay: Inhibition of recombinant Trypanosoma brucei PTR1 expressed in Escherichia coli BL21 (DE3) cells using H2B as substrate in presence of cytochrome c and NADPH by envision multilabel reader
T2 sequence (Q581W1 whole entry): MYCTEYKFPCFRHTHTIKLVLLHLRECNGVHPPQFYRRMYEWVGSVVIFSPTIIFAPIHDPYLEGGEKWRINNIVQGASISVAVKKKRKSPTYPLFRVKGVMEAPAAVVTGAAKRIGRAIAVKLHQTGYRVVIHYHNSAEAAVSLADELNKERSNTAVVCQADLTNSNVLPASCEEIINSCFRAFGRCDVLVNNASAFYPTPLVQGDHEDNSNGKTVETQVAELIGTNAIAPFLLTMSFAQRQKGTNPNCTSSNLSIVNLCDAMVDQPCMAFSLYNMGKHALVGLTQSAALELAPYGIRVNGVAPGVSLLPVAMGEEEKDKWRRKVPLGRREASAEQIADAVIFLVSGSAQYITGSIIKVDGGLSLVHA

CYP1A2 = biological target: T3, CYP1A2 (Homo sapiens, UniProt P05177); assay: Inhibition of CYP1A2 (unknown origin) expressed in baculovirus-infected insect cells at 10 uM using CYP/Luciferin as substrate incubated for 30 mins in presence of NADPH by luminescence based analysis relative to control; assay type: ADME; conditions: probe CYP/Luciferin
T3 sequence (P05177 whole entry): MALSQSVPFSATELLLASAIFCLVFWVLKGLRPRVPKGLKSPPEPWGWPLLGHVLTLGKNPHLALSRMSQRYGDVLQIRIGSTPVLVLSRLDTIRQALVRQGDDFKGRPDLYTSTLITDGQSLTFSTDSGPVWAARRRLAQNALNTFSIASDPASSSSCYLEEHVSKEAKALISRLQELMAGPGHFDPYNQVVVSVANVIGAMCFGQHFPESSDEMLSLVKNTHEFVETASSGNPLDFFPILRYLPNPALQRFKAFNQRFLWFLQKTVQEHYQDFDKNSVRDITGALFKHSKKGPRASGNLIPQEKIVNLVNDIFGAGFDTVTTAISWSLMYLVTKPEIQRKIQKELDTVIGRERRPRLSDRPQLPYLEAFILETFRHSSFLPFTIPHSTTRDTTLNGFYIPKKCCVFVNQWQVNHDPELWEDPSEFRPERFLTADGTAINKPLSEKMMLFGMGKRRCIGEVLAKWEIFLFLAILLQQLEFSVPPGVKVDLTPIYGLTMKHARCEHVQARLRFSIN
Procedure, shortened: (§3)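 Tested at 10 μM using microsomal preparations of each CYP isoform from baculovirus-infected insect cells on a luminescent P450-Glo platform. The enzyme acts on its substrate to give light, and a fall in luminescence indicates inhibition.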

[3] = system: Trypanosoma brucei brucei; assay: Antitrypanosomal activity against bloodstream form of Trypanosoma brucei brucei Lister 427 assessed as parasite growth inhibition incubated for 72 hrs by resazurin dye based analysis; assay type: functional, organism-based; conditions: Lister 427, 72 h
A549 = assay: Cytotoxicity against human A549 cells at 10 uM measured after 48 hrs by Celltiter-Glo assay relative to control; assay type: toxicity, cell-based; conditions: a549, 48 h
Procedure, shortened: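 Tested at 10 μM. A549 cells grown in DMEM with 10% FCS, streptomycin 100 μg/mL and penicillin G 100 U/mL. Viability read as cellular ATP by CellTiter-Glo luminescence.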

[4] = as §1; assay type: toxicity, cell-based, Macrophage; conditions: THP-1 derived macrophages; procedure, shortened: as §2
[5] = biological target: Bifunctional dihydrofolate reductase-thymidylate synthase (Trypanosoma brucei brucei, UniProt Q27783); assay: Inhibition of recombinant Trypanosoma brucei DHFR-TS expressed in Escherichia coli BL21 (DE3) cells using dihydrofolate as substrate in presence of NADPH by spectrophotometric analysis
CYP2D6 = CYP2D6 (Homo sapiens, UniProt P10635); assay: Inhibition of CYP2D6 (unknown origin) expressed in baculovirus-infected insect cells at 10 uM using CYP/Luciferin as substrate incubated for 30 mins in presence of NADPH by luminescence based analysis relative to control; assay type: ADME; conditions: probe CYP/Luciferin; procedure, shortened: as §3
[6] = biological target: Bifunctional dihydrofolate reductase-thymidylate synthase (Leishmania major, UniProt P07382); assay: Inhibition of recombinant Leishmania major DHFR-TS expressed in Escherichia coli BL21 (DE3) cells using dihydrofolate as substrate in presence of NADPH by spectrophotometric analysis
CYP3A4 = CYP3A4 (Homo sapiens, UniProt P08684); assay: Inhibition of CYP3A4 (unknown origin) expressed in baculovirus-infected insect cells at 10 uM using CYP/Luciferin as substrate incubated for 30 mins in presence of NADPH by luminescence based analysis relative to control; assay type: ADME; conditions: probe CYP/Luciferin; procedure, shortened: as §3
[7] = system: human DHFR versus Trypanosoma brucei DHFR; assay: Selectivity index, ratio of IC50 for human DHFR to IC50 for Trypanosoma brucei DHFR; assay type: toxicity; conditions: read-out: Ratio IC50
[8] = system: human DHFR versus Leishmania major DHFR; assay: Selectivity index, ratio of IC50 for human DHFR to IC50 for Leishmania major DHFR; assay type: toxicity; conditions: read-out: Ratio IC50
[9] = system: human DHFR versus Leishmania major PTR1; assay: Selectivity index, ratio of IC50 for human DHFR to IC50 for Leishmania major PTR1; assay type: toxicity; conditions: read-out: Ratio IC50
[10] = system: human DHFR versus Trypanosoma brucei PTR1; assay: Selectivity index, ratio of IC50 for human DHFR to IC50 for Trypanosoma brucei PTR1; assay type: toxicity; conditions: read-out: Ratio IC50
Dihydrofolate reductase = biological target: T4, Dihydrofolate reductase (Homo sapiens, UniProt P00374); assay: Inhibition of recombinant human DHFR expressed in Escherichia coli BL21 (DE3) cells using dihydrofolate as substrate in presence of NADPH by spectrophotometric analysis; assay type: toxicity
T4 sequence (P00374 whole entry): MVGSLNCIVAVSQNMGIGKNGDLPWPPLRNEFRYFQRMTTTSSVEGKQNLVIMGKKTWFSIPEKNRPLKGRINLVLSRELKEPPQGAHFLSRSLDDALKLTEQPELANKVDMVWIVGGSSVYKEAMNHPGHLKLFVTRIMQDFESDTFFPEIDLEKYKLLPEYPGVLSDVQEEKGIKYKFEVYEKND

CYP2C9 = CYP2C9 (Homo sapiens, UniProt P11712); assay: Inhibition of CYP2C9 (unknown origin) expressed in baculovirus-infected insect cells at 10 uM using CYP/Luciferin as substrate incubated for 30 mins in presence of NADPH by luminescence based analysis relative to control; assay type: ADME; conditions: probe CYP/Luciferin; procedure, shortened: as §3
CYP2C19 = CYP2C19 (Homo sapiens, UniProt P33261); assay: Inhibition of CYP2C19 (unknown origin) expressed in baculovirus-infected insect cells at 10 uM using CYP/Luciferin as substrate incubated for 30 mins in presence of NADPH by luminescence based analysis relative to control; assay type: ADME; conditions: probe CYP/Luciferin; procedure, shortened: as §3
[11] = biological target: Voltage-gated inwardly rectifying potassium channel KCNH2 (Homo sapiens, UniProt Q12809); assay: Inhibition of hERG potassium channel at 10 uM by fluorescence polarization assay relative to control; assay type: toxicity
Procedure, shortened: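 Tested at 10 μM. Fluorescence polarization readout using a hERG-containing membrane fraction and a red fluorescent high-affinity hERG tracer. Displacement of the tracer by the compound is measured.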

Sequence of CYP3A4 (P08684 whole entry): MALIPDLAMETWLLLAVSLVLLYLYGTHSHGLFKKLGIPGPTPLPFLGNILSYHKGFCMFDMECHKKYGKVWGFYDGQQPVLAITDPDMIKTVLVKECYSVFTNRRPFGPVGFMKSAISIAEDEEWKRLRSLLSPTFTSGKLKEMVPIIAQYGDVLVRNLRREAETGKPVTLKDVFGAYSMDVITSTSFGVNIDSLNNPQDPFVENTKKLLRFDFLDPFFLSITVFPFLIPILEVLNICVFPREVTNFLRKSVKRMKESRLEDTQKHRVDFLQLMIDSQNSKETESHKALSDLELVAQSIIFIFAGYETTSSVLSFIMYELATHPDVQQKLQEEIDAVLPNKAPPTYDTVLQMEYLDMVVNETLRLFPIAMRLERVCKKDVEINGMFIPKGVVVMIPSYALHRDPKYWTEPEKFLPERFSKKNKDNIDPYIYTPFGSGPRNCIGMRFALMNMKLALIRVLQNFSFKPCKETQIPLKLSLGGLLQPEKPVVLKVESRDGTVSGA
Sequence of Bifunctional dihydrofolate reductase-thymidylate synthase (Trypanosoma brucei brucei, UniProt Q27783) (Q27783 whole entry): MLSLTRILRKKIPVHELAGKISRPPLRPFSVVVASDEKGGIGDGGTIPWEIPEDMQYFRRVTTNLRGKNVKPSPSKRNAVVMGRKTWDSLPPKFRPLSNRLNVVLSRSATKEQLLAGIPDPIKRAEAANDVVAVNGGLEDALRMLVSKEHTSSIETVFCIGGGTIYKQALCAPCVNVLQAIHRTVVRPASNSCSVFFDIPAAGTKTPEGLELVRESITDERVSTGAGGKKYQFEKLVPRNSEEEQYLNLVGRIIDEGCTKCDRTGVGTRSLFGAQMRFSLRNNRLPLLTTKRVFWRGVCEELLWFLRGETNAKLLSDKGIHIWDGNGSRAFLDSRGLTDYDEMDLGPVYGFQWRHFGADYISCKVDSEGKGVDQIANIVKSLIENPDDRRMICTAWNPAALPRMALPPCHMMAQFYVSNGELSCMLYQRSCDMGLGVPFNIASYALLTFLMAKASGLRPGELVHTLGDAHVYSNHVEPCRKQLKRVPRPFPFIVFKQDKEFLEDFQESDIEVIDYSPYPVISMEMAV
Sequence of Bifunctional dihydrofolate reductase-thymidylate synthase (Leishmania major, UniProt P07382) (P07382 whole entry): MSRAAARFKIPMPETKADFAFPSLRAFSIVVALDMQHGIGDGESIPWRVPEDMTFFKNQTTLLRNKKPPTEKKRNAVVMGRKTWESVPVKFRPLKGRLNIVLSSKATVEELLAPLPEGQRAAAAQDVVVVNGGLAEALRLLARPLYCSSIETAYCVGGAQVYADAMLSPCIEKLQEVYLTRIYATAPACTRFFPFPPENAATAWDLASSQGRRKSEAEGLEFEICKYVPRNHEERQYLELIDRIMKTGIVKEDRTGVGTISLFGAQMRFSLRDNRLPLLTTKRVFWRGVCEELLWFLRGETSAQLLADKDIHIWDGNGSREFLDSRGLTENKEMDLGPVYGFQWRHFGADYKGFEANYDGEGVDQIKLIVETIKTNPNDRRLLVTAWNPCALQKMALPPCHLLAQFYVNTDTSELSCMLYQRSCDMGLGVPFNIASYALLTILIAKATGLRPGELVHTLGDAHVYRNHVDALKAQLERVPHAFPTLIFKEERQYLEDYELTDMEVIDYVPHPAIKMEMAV
Sequence of CYP2C19 (P33261 whole entry): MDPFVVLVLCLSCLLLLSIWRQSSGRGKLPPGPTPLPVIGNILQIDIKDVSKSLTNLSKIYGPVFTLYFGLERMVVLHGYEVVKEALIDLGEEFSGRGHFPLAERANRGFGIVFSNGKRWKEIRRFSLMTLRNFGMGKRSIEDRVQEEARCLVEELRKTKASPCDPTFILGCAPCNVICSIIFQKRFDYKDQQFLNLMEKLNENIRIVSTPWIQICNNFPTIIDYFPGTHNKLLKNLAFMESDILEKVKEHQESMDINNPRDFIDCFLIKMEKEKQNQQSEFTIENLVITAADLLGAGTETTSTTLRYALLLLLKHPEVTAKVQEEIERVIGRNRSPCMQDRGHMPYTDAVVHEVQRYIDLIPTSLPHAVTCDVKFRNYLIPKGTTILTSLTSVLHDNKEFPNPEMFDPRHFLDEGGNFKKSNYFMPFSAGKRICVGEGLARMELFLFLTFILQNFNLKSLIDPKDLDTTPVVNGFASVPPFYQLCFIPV
Sequence of CYP2D6 (P10635 whole entry): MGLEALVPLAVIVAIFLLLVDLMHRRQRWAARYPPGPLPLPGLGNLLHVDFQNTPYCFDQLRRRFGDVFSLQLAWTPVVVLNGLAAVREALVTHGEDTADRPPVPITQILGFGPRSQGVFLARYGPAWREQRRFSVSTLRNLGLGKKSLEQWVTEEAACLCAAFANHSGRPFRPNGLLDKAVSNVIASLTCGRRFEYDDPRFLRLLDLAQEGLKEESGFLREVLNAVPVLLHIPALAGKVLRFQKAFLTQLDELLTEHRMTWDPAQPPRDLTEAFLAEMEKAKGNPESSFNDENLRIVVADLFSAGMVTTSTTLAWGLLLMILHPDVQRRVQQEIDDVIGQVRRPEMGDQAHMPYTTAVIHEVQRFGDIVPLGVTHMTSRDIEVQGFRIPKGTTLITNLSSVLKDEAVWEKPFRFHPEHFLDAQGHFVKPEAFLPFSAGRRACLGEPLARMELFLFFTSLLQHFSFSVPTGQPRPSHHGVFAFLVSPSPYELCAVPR
Sequence of CYP2C9 (P11712 whole entry): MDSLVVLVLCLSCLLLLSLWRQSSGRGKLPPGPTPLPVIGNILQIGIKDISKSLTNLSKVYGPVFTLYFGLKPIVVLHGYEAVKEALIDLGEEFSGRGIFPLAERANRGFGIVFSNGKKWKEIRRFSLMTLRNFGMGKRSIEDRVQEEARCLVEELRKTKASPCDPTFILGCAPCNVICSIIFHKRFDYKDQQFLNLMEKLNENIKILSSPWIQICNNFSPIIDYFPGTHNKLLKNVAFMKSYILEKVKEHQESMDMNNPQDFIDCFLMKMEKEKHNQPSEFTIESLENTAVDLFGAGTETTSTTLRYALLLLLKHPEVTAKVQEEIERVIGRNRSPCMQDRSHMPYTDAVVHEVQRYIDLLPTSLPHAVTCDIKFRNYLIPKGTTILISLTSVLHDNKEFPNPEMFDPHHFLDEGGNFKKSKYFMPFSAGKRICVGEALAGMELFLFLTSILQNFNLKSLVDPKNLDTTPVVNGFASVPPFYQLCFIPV
Sequence of Voltage-gated inwardly rectifying potassium channel KCNH2 (Q12809 whole entry): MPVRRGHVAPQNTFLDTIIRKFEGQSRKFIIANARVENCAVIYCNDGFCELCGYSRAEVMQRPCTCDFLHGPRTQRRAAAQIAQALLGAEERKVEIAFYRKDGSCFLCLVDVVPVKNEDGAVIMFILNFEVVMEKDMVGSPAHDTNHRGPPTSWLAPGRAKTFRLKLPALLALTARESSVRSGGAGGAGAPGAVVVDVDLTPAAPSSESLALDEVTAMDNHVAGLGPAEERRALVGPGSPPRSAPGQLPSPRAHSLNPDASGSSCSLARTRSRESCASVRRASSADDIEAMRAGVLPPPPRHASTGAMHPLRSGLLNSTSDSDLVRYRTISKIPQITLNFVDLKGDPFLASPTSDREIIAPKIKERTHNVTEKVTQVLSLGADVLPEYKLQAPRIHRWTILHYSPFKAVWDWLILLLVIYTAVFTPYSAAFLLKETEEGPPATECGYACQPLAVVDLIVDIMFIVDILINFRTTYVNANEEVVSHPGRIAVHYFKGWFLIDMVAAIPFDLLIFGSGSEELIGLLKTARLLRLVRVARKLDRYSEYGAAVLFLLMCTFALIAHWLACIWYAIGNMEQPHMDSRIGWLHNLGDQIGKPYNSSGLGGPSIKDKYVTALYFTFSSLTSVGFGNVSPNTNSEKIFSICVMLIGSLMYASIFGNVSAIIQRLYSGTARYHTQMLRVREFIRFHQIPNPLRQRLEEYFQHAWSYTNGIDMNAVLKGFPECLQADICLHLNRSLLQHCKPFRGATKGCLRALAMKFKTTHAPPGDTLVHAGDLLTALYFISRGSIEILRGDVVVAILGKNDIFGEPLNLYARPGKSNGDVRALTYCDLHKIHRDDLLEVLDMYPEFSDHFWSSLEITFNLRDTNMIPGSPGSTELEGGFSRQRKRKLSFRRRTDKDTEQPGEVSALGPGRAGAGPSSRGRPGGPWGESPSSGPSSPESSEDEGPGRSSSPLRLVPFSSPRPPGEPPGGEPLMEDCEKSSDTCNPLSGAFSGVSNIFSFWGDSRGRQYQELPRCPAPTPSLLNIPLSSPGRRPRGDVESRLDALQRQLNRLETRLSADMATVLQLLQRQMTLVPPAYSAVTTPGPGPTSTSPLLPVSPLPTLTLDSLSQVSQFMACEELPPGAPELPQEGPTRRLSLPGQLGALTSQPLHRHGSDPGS

| Compound | inhibition at 10 µM [1] | IC50 (Pteridine reductase 1) | Activity (786-0) | IC50 [2] | Activity (A549) | IC50 [5] | IC50 [6] | inhibition at 0.5 h, 10 µM (CYP3A4) | selectivity ratio [7] | selectivity ratio [8] | selectivity ratio [9] | selectivity ratio [10] | IC50 (Dihydrofolate reductase) | also measured |
| --- | --- | --- | --- | --- | --- | --- | --- | --- | --- | --- | --- | --- | --- | --- |
| N=C(N)c1ccc(OCCCCCOc2ccc(C(=N)N)cc2)cc1 [PENTAMIDINE] | – | – | – | – | – | – | – | – | – | – | – | – | – | CC50 (Macrophage): 10000 nM |
| COc1ccc(Oc2ccc(CN(C)Cc3cnc4nc(N)nc(N)c4n3)cc2)cc1 | 100% | 450 nM | 1% | 150 nM | 15% | – | – | – | – | – | – | – | – | inhibition at 0.5 h, 10 µM (CYP1A2): 9%; EC50 [3]: 1300 nM; CC50 [4]: 12500 nM |
| COC(=O)C1CCN(C(=O)c2ccc(N(CCO)Cc3cnc4nc(N)nc(N)c4n3)cc2)CC1 | – | – | 0% | 200 nM | 100% | 1260 nM | 1210 nM | – | – | – | – | – | – | inhibition at 0.5 h, 10 µM (CYP2D6): 0% |
| COc1ccc(Oc2ccc(CNCc3cnc4nc(N)nc(N)c4n3)cc2)cc1 | – | 260 nM | 0% | 520 nM | – | – | – | 33% | 1 | 1 | 385 | 192 | – | – |
| NC(=O)C1CCCN1C(=O)Cc1ccc(N(CCCO)Cc2cnc3nc(N)nc(N)c3n2)cc1 (stereo unspecified) | 23% | 170 nM | – | 4 nM | – | 590 nM | 890 nM | 0% | – | – | – | – | – | – |
| CCN(Cc1cnc2nc(N)nc(N)c2n1)c1ccc(C(=O)c2ccccc2)cc1 | 78% | 50 nM | 0% | < 0.1 nM | 0% | 340 nM | 230 nM | – | – | – | – | – | – | EC50 [3]: 660 nM; CC50 [4]: 25000 nM |
| COC(=O)C1CCN(C(=O)c2ccc(N(CCCO)Cc3cnc4nc(N)nc(N)c4n3)cc2)CC1 | – | 220 nM | 0% | 30 nM | 100% | 430 nM | 760 nM | – | 35 | 20 | 68 | 500 | 15000 nM | inhibition at 0.5 h, 10 µM (CYP2C9): 17% |
| Nc1nc(N)c2nc(CNc3ccc(C(=O)c4ccccc4)cc3)cnc2n1 | – | 30 nM | 10% | 1 nM | – | 990 nM | 3260 nM | 17% | 6 | 2 | 201 | 6020 | 6020 nM | – |
| COC(=O)C1CCN(C(=O)Cc2ccc(NCc3cnc4nc(N)nc(N)c4n3)cc2)CC1 | – | 1140 nM | 0% | 140 nM | 100% | 620 nM | 850 nM | – | 56 | 41 | 31 | 250 | 35000 nM | inhibition at 0.5 h, 10 µM (CYP2C19): 12%; inhibition at 0.5 h, 10 µM (CYP1A2): 12% |
| COC(=O)C1CCN(C(=O)c2ccc(N(Cc3ccccc3)Cc3cnc4nc(N)nc(N)c4n3)cc2)CC1 | – | 20 nM | 0% | < 0.1 nM | 100% | 1200 nM | 910 nM | – | 61 | 80 | 3650 | > 730000 | 73000 nM | inhibition (INH) [11]: 45% |
